Source: ChEMBL document CHEMBL4251758, “Small Molecule Inhibition of MicroRNA miR-21 Rescues Chemosensitivity of Renal-Cell Carcinoma to Topotecan” (J Med Chem, 2018)
The source made the active and inactive calls. No cut-off for these calls is given here.

Tests used:
[1] = Inhibition of miR-122 RNA (unknown origin) transfected in human Huh7-psiCHECK-miR122 cells at 10 uM incubated for 48 hrs by Bright-Glo luciferase reporter gene assay
[2] = tested on: HeLa; test: Effect on mature miR-21 expression levels in human HeLa cells at 10 uM after 48 hrs by qRT-PCR analysis; format: functional, cell-based
Summary of the method: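 HeLa cells, 150,000 per well, grown overnight and exposed to 10 μM compound or DMSO (1% final) for 48 h at 37 °C. RNA was isolated and 100 ng reverse-transcribed with miR-21 or RNU19 TaqMan RT primers. TaqMan qPCR run for 40 cycles. Triplicate Ct values converted to levels relative to DMSO by the 2−ΔΔCt method.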

[3] = tested on: HeLa; test: Effect on primary miR-21 expression levels in human HeLa cells at 10 uM after 48 hrs by qRT-PCR analysis; format: functional, cell-based
Summary of the method: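 HeLa cells were treated with 10 μM compound or DMSO (1% final) for 48 h, then RNA was isolated. 50 ng RNA was reverse-transcribed with iScript. TaqMan qPCR used pri-miR-21 and GAPDH primers. Triplicate Ct values were normalized to GAPDH and to DMSO controls by the 2−ΔΔCt method.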

[4] = tested on: A498; test: Decrease in mature miR-21 expression levels in human A498 cells at 10 uM after 48 hrs by qRT-PCR analysis; format: functional, cell-based
[5] = tested on: A549; test: Decrease in mature miR-21 expression levels in human A549 cells at 10 uM after 48 hrs by qRT-PCR analysis; format: functional, cell-based
[6] = tested on: MCF7; test: Cytotoxicity against human MCF7 cells after 72 hrs by XTT assay; format: functional, cell-based; details: MCF7, 72 h
Summary of the method: (§1)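 Cells seeded at 500 per well, incubated overnight, then exposed to increasing compound concentrations (0.1% DMSO final, DMSO control) in triplicate for 72 h. Activated XTT added; absorbance read at 450 nm with 630 nm background at start and after 4 h at 37 °C, 5% CO2. Change normalized to DMSO as % viability; IC50 from variable-slope sigmoidal fit; three independent measurements.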

[7] = tested on: NIH3T3; test: Cytotoxicity against mouse NIH/3T3 cells up to 100 uM after 72 hrs by XTT assay; format: cell-based; details: nih3t3, 72 h; summary of the method: as §1
[8] = tested on: microRNA 21; test: Inhibition of miR-21 RNA in human A498 cells assessed as potentiation of topotecan-induced cytotoxicity by measuring reduction in topotecan IC50 at 10 uM after 72 hrs by XTT assay relative to topotecan alone; format: cell-based
Summary of the method: (§2)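 The chemotherapeutic agent (topotecan) was titrated while the miR-21 inhibitor was held at a fixed concentration, 0.1% DMSO final, in triplicate. Cells were seeded at 500 per well and treated after overnight attachment. After 72 h, XTT was read at 450 nm (630 nm background) at start and after 4 h. Signal normalized to DMSO; IC50 from variable-slope sigmoidal fit.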

[9] = tested on: A498; test: Inhibition of colony formation of human A498 cells up to 10 uM after 2 weeks by crystal violet staining-based microscopic analysis; format: functional, cell-based
Summary of the method: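 A498 cells, 10,000 per well, seeded in 0.45% low-melt agarose in DMEM over a 0.7% agarose base layer, containing increasing compound concentrations or DMSO (0.1% final), in triplicate. For combinations, the inhibitor was held at 10 μM. After 2 weeks, colonies were stained with 0.1% crystal violet and imaged by z-stack microscopy. Colony counts were normalized to DMSO; IC50 from sigmoidal fit.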

[10] = tested on: microRNA 21; test: Inhibition of miR-21 RNA in human A498 cells assessed as potentiation of topotecan-induced apoptosis by measuring increase in caspase-3/7 activity at 10 uM after 24 hrs by Caspase-Glo 3/7 assay relative to control; format: cell-based; design: scale not given: the % may be the effect or the level left
Summary of the method: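 A498 cells, 10,000 per well, treated after overnight attachment for 24 h with DMSO (0.1%), 400 nM topotecan, 10 μM inhibitor, or topotecan plus inhibitor at those levels. Caspase-3/7 activity read by Caspase-Glo 3/7 luminescence and normalized to DMSO. At least three independent experiments; unpaired t test.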

[11] = biological target: microRNA 21; test: Inhibition of miR-21 RNA in human A498 cells assessed as potentiation of topotecan-induced cytotoxicity by measuring topotecan IC50 at 10 uM after 72 hrs by XTT assay (reference value: 1 uM); format: cell-based; summary of the method: as §2

inhibition [1]: inactive
Compound: C#CCOc1ccc(-c2noc(-c3nnn(-c4cccc(/C(C)=N/O)c4)c3N)n2)cc1
Activity [2]: inactive
Activity [3]: inactive
Activity [4]: inactive
Activity [5]: inactive
IC50 [6]: 4500 nM
Activity [7]: Non-Toxic
fold change (FC) [8]: 11
inhibition [9]: inactive
Activity [10]: 512%
IC50 [11]: 90 nM
